Activity calls are given as the source filed them. The rule behind the calls is not given here.
How the values were obtained:
SARS-CoV-2 [1] = test: Antiviral activity against pseudovirus SARS-CoV-2 spike protein infected human HEK293T cells overexpressing ACE2 assessed as inhibition on pseudovirus infection incubated for 48 hrs by luciferase assay; type: functional, organism-based; conditions: Severe acute respiratory syndrome coronavirus 2, HEK-293T
How it was run: (§1)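 S plasmid (wild type, or E484K, D614G or N501Y mutant) transfected into 293T cells; PsV-containing supernatant harvested at 48 h. 293T-ACE2 cells seeded 24 h ahead, then given an equal-volume mix of compound dilutions and PsV supernatant for 48 h. Cells lysed and luciferase activity quantified. Mean ± SD of three experiments.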

[2] = Selectivity index, ratio of CC50 for cytotoxicity against human HEK293T cells overexpressing human ACE2 to EC50 for antiviral activity against SARS-CoV-2 VSV-G pseudotyped virus infected human HEK293T cells overexpressing ACE2; type: toxicity, cell-based; conditions: read-out: Ratio CC50/EC50
SARS-CoV-2 [3] = test: Antiviral activity against pseudovirus SARS-CoV-2 spike protein infected human HEK293T cells overexpressing ACE2 assessed as inhibition on pseudovirus infection at 10 uM incubated for 48 hrs by luciferase assay; type: functional; conditions: Severe acute respiratory syndrome coronavirus 2, HEK-293T; how it was run: as §1
SARS-CoV-2 [4] = test: Antiviral activity against pseudovirus SARS-CoV-2 spike protein infected human HEK293T cells overexpressing ACE2 assessed as inhibition on pseudovirus infection at 40 uM incubated for 48 hrs by luciferase assay; type: functional; conditions: Severe acute respiratory syndrome coronavirus 2, HEK-293T; how it was run: as §1
SARS-CoV-2 [5] = test: Antiviral activity against SARS-CoV-2 VSV-G pseudotyped virus infected human HEK293T cells overexpressing ACE2 incubated for 48 hrs by luciferase assay; type: functional, organism-based; conditions: Severe acute respiratory syndrome coronavirus 2, HEK-293T
SARS-CoV-2 [6] = test: Antiviral activity against pseudovirus SARS-CoV-2 spike protein with E484K mutant infected human HEK293T cells overexpressing ACE2 assessed as inhibition on pseudovirus infection at 5 to 40 uM incubated for 48 hrs by luciferase assay; type: functional, organism-based; conditions: Severe acute respiratory syndrome coronavirus 2, dose 5-40 µM; how it was run: as §1
SARS-CoV-2 [7] = test: Antiviral activity against pseudovirus SARS-CoV-2 spike protein with D614G mutant infected human HEK293T cells overexpressing ACE2 assessed as inhibition on pseudovirus infection at 5 to 40 uM incubated for 48 hrs by luciferase assay; type: functional, organism-based; conditions: Severe acute respiratory syndrome coronavirus 2, dose 5-40 µM; how it was run: as §1
SARS-CoV-2 [8] = test: Antiviral activity against pseudovirus SARS-CoV-2 spike protein with N501Y mutant infected human HEK293T cells overexpressing ACE2 assessed as inhibition on pseudovirus infection at 5 to 40 uM incubated for 48 hrs by luciferase assay; type: functional, organism-based; conditions: Severe acute respiratory syndrome coronavirus 2, dose 5-40 µM; how it was run: as §1
SARS-CoV-2 [9] = test: Antiviral activity against pseudotyped spike protein mutant B.1.1.7 SARS-CoV-2 Alpha variant infected human HEK293T cells overexpressing ACE2 assessed as inhibition on viral entry incubated for 48 hrs by luciferase assay; type: functional, organism-based, Severe acute respiratory syndrome coronavirus 2
SARS-CoV-2 [10] = test: Antiviral activity against pseudotyped spike protein mutant B.1.351 SARS-CoV-2 Beta variant infected human HEK293T cells overexpressing ACE2 assessed as inhibition on viral entry incubated for 48 hrs by luciferase assay; type: functional, organism-based, Severe acute respiratory syndrome coronavirus 2
SARS-CoV-2 [11] = test: Antiviral activity against pseudotyped spike protein mutant P.10 SARS-CoV-2 Gamma variant infected human HEK293T cells overexpressing ACE2 assessed as inhibition on viral entry incubated for 48 hrs by luciferase assay; type: functional, organism-based, Severe acute respiratory syndrome coronavirus 2
SARS-CoV-2 [12] = test: Antiviral activity against pseudovirus spike protein mutant B.1.617.2 SARS-CoV-2 Delta variant infected human HEK293T cells overexpressing ACE2 assessed as inhibition on viral entry incubated for 48 hrs by luciferase assay; type: functional, organism-based, Severe acute respiratory syndrome coronavirus 2
SARS-CoV-2 [13] = test: Antiviral activity against pseudovirus SARS-CoV-2 spike protein mutant Omicron variant infected human HEK293T cells overexpressing ACE2 assessed as inhibition on viral entry incubated for 48 hrs by luciferase assay; type: functional, organism-based, Severe acute respiratory syndrome coronavirus 2

Compound | EC50 (SARS-CoV-2 [1]) [µM] | inhibition at 10 µM (SARS-CoV-2 [3]) [%] | inhibition at 40 µM (SARS-CoV-2 [4]) [%] | other results
COc1ccccc1NC(=O)[C@]12CC[C@@H](C)[C@H](C)[C@H]1C1=CC[C@@H]3[C@@]4(C)CC[C@H](O[C@@H]5O[C@H](CO)[C@@H](O[C@@H]6O[C@@H](C)[C@H](O)[C@@H](O)[C@H]6O)[C@H](O)[C@H]5O[C@@H]5O[C@@H](C)[C@H](O)[C@@H](O)[C@H]5O)C(C)(C)[C@@H]4CC[C@@]3(C)[C@]1(C)CC2 | 10.7 | – | – | selectivity ratio [2]: 4.05
C[C@H]1[C@H](C)CC[C@]2(C(=O)Nc3ccc(-c4ccccc4)cc3)CC[C@]3(C)C(=CC[C@@H]4[C@@]5(C)CC[C@H](O[C@@H]6O[C@H](CO)[C@@H](O[C@@H]7O[C@@H](C)[C@H](O)[C@@H](O)[C@H]7O)[C@H](O)[C@H]6O[C@@H]6O[C@@H](C)[C@H](O)[C@@H](O)[C@H]6O)C(C)(C)[C@@H]5CC[C@]43C)[C@H]12 | – | 27.4 | 16.9 | –
C[C@H]1[C@H](C)CC[C@]2(C(=O)NCc3ccccc3)CC[C@]3(C)C(=CC[C@@H]4[C@@]5(C)CC[C@H](O[C@@H]6O[C@H](CO)[C@@H](O[C@@H]7O[C@@H](C)[C@H](O)[C@@H](O)[C@H]7O)[C@H](O)[C@H]6O[C@@H]6O[C@@H](C)[C@H](O)[C@@H](O)[C@H]6O)C(C)(C)[C@@H]5CC[C@]43C)[C@H]12 | 12 | 92.5 | 59.2 | EC50 (SARS-CoV-2 [5]): > 100 µM; selectivity ratio [2]: > 10
O=C(/C=C/c1ccc(O)c2oc(-c3ccc(O)c(O)c3)cc12)O[C@H](Cc1ccc(O)c(O)c1)C(=O)O | – | 98.3 | 80.2 | –
C[C@H]1[C@H](C)CC[C@]2(C(=O)Nc3ccc(Cc4ccccc4)cc3)CC[C@]3(C)C(=CC[C@@H]4[C@@]5(C)CC[C@H](O[C@@H]6O[C@H](CO)[C@@H](O[C@@H]7O[C@@H](C)[C@H](O)[C@@H](O)[C@H]7O)[C@H](O)[C@H]6O[C@@H]6O[C@@H](C)[C@H](O)[C@@H](O)[C@H]6O)C(C)(C)[C@@H]5CC[C@]43C)[C@H]12 | – | 19.2 | 10.3 | –
C[C@H]1[C@H](C)CC[C@]2(C(=O)NCCc3ccccc3)CC[C@]3(C)C(=CC[C@@H]4[C@@]5(C)CC[C@H](O[C@@H]6O[C@H](CO)[C@@H](O[C@@H]7O[C@@H](C)[C@H](O)[C@@H](O)[C@H]7O)[C@H](O)[C@H]6O[C@@H]6O[C@@H](C)[C@H](O)[C@@H](O)[C@H]6O)C(C)(C)[C@@H]5CC[C@]43C)[C@H]12 | – | 49.5 | 28.2 | –
C[C@H]1[C@H](C)CC[C@]2(C(=O)Nc3ccccc3Cl)CC[C@]3(C)C(=CC[C@@H]4[C@@]5(C)CC[C@H](O[C@@H]6O[C@H](CO)[C@@H](O[C@@H]7O[C@@H](C)[C@H](O)[C@@H](O)[C@H]7O)[C@H](O)[C@H]6O[C@@H]6O[C@@H](C)[C@H](O)[C@@H](O)[C@H]6O)C(C)(C)[C@@H]5CC[C@]43C)[C@H]12 | 12.7 | – | – | –
C[C@H]1[C@H](C)CC[C@]2(C(=O)Nc3ccc4sccc4c3)CC[C@]3(C)C(=CC[C@@H]4[C@@]5(C)CC[C@H](O[C@@H]6O[C@H](CO)[C@@H](O[C@@H]7O[C@@H](C)[C@H](O)[C@@H](O)[C@H]7O)[C@H](O)[C@H]6O[C@@H]6O[C@@H](C)[C@H](O)[C@@H](O)[C@H]6O)C(C)(C)[C@@H]5CC[C@]43C)[C@H]12 | – | -21.7 | -31.8 | –
C[C@H]1[C@H](C)CC[C@]2(C(=O)N3CCc4ccccc4C3)CC[C@]3(C)C(=CC[C@@H]4[C@@]5(C)CC[C@H](O[C@@H]6O[C@H](CO)[C@@H](O[C@@H]7O[C@@H](C)[C@H](O)[C@@H](O)[C@H]7O)[C@H](O)[C@H]6O[C@@H]6O[C@@H](C)[C@H](O)[C@@H](O)[C@H]6O)C(C)(C)[C@@H]5CC[C@]43C)[C@H]12 | – | 58.7 | 32.5 | –
C[C@H]1[C@H](C)CC[C@]2(C(=O)Nc3ccc4c(cnn4C)c3)CC[C@]3(C)C(=CC[C@@H]4[C@@]5(C)CC[C@H](O[C@@H]6O[C@H](CO)[C@@H](O[C@@H]7O[C@@H](C)[C@H](O)[C@@H](O)[C@H]7O)[C@H](O)[C@H]6O[C@@H]6O[C@@H](C)[C@H](O)[C@@H](O)[C@H]6O)C(C)(C)[C@@H]5CC[C@]43C)[C@H]12 | – | 51.9 | 41.1 | –
COc1cccc(OC)c1NC(=O)[C@]12CC[C@@H](C)[C@H](C)[C@H]1C1=CC[C@@H]3[C@@]4(C)CC[C@H](O[C@@H]5O[C@H](CO)[C@@H](O[C@@H]6O[C@@H](C)[C@H](O)[C@@H](O)[C@H]6O)[C@H](O)[C@H]5O[C@@H]5O[C@@H](C)[C@H](O)[C@@H](O)[C@H]5O)C(C)(C)[C@@H]4CC[C@@]3(C)[C@]1(C)CC2 | 9.84 | 96.8 | 46.8 | EC50 (SARS-CoV-2 [5]): > 100 µM; selectivity ratio [2]: > 10.2; inhibition (SARS-CoV-2 [6]): Active; inhibition (SARS-CoV-2 [7]): Active; inhibition (SARS-CoV-2 [8]): Active; EC50 (SARS-CoV-2 [9]): 7.68 µM; EC50 (SARS-CoV-2 [10]): 11.6 µM; EC50 (SARS-CoV-2 [11]): 2.66 µM; EC50 (SARS-CoV-2 [12]): 1.78 µM; EC50 (SARS-CoV-2 [13]): 7.23 µM
COc1ccc(CNC(=O)[C@]23CC[C@@H](C)[C@H](C)[C@H]2C2=CC[C@@H]4[C@@]5(C)CC[C@H](O[C@@H]6O[C@H](CO)[C@@H](O[C@@H]7O[C@@H](C)[C@H](O)[C@@H](O)[C@H]7O)[C@H](O)[C@H]6O[C@@H]6O[C@@H](C)[C@H](O)[C@@H](O)[C@H]6O)C(C)(C)[C@@H]5CC[C@@]4(C)[C@]2(C)CC3)cc1 | 11.8 | 85.7 | 36.3 | EC50 (SARS-CoV-2 [5]): > 100 µM; selectivity ratio [2]: > 10
C[C@H]1[C@H](C)CC[C@]2(C(=O)Nc3ccc4c(c3)OCCO4)CC[C@]3(C)C(=CC[C@@H]4[C@@]5(C)CC[C@H](O[C@@H]6O[C@H](CO)[C@@H](O[C@@H]7O[C@@H](C)[C@H](O)[C@@H](O)[C@H]7O)[C@H](O)[C@H]6O[C@@H]6O[C@@H](C)[C@H](O)[C@@H](O)[C@H]6O)C(C)(C)[C@@H]5CC[C@]43C)[C@H]12 | – | 30.4 | -2.49 | –
C[C@H]1[C@H](C)CC[C@]2(C(=O)Nc3ccc4ncccc4c3)CC[C@]3(C)C(=CC[C@@H]4[C@@]5(C)CC[C@H](O[C@@H]6O[C@H](CO)[C@@H](O[C@@H]7O[C@@H](C)[C@H](O)[C@@H](O)[C@H]7O)[C@H](O)[C@H]6O[C@@H]6O[C@@H](C)[C@H](O)[C@@H](O)[C@H]6O)C(C)(C)[C@@H]5CC[C@]43C)[C@H]12 | – | 33.1 | 27.4 | –
C[C@H]1[C@H](C)CC[C@]2(C(=O)NC(c3ccccc3)c3ccccc3)CC[C@]3(C)C(=CC[C@@H]4[C@@]5(C)CC[C@H](O[C@@H]6O[C@H](CO)[C@@H](O[C@@H]7O[C@@H](C)[C@H](O)[C@@H](O)[C@H]7O)[C@H](O)[C@H]6O[C@@H]6O[C@@H](C)[C@H](O)[C@@H](O)[C@H]6O)C(C)(C)[C@@H]5CC[C@]43C)[C@H]12 | – | 1.58 | 0.47 | –
C[C@H]1[C@H](C)CC[C@]2(C(=O)Nc3ccc4ccccc4c3)CC[C@]3(C)C(=CC[C@@H]4[C@@]5(C)CC[C@H](O[C@@H]6O[C@H](CO)[C@@H](O[C@@H]7O[C@@H](C)[C@H](O)[C@@H](O)[C@H]7O)[C@H](O)[C@H]6O[C@@H]6O[C@@H](C)[C@H](O)[C@@H](O)[C@H]6O)C(C)(C)[C@@H]5CC[C@]43C)[C@H]12 | – | 14.5 | -7.27 | –
